# Structures can show the parent of a compound that is named as a salt. Active and inactive are the calls of the source. The calls are words filed in the database; no cut-off is given here.
# Legend:
# [1] = target: T1, Muscarinic acetylcholine receptor M3 (Homo sapiens, UniProt P20309); test: Antagonist activity at human muscarinic M3 receptor expressed in CHO cells assessed as inhibition of carbachol-induced Eu-GTP binding; type: cell-based
# Method in brief: (§1)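 Membranes from CHO-K1 cells stably expressing the human receptor subtype. Agonist was carbachol, and the read-out was carbachol-stimulated binding of the non-hydrolysable analogue Eu-GTP to Gα subunits. pKb was estimated functionally by concentration-ratio analysis. Values are the mean of three experiments run in triplicate.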
# Target sequence in this assay (P20309 whole entry, looked up): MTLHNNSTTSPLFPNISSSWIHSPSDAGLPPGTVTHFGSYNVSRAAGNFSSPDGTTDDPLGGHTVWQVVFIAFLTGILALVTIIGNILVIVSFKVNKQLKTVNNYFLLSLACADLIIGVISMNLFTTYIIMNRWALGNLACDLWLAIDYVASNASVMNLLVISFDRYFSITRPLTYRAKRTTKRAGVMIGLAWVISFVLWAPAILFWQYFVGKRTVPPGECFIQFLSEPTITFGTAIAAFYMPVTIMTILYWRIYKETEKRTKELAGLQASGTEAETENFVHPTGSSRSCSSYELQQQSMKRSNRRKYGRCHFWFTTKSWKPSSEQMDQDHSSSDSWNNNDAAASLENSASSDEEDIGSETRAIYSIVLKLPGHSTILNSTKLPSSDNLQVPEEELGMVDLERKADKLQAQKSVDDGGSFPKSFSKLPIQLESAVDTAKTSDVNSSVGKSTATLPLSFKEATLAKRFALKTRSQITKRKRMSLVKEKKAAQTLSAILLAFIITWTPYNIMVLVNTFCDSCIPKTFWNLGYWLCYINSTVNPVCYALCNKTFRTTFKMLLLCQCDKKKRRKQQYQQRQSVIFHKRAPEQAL
# [2] = target: T2, Muscarinic acetylcholine receptor M4 (Homo sapiens) (UniProt P08173); test: Antagonist activity at human muscarinic M4 receptor expressed in CHO cells assessed as inhibition of carbachol-induced Eu-GTP binding; type: cell-based; method in brief: as §1
# T2 sequence (whole entry): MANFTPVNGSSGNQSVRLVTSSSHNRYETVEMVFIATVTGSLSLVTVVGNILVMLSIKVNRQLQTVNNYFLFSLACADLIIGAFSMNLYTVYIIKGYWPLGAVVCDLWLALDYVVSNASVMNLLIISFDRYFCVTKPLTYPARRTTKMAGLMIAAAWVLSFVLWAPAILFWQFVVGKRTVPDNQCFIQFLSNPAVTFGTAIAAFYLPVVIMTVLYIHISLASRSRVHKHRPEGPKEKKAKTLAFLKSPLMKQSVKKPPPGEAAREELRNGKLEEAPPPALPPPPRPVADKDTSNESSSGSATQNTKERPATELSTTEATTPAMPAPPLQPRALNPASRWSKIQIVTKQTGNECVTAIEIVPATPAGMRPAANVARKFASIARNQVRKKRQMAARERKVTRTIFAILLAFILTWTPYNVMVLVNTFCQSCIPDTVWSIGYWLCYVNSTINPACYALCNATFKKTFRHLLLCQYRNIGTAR
# [3] = target: T3, Muscarinic acetylcholine receptor M5 (Homo sapiens) (UniProt P08912); test: Antagonist activity at human muscarinic M5 receptor expressed in CHO cells assessed as inhibition of carbachol-induced Eu-GTP binding; type: cell-based; method in brief: as §1
# T3 sequence (whole entry): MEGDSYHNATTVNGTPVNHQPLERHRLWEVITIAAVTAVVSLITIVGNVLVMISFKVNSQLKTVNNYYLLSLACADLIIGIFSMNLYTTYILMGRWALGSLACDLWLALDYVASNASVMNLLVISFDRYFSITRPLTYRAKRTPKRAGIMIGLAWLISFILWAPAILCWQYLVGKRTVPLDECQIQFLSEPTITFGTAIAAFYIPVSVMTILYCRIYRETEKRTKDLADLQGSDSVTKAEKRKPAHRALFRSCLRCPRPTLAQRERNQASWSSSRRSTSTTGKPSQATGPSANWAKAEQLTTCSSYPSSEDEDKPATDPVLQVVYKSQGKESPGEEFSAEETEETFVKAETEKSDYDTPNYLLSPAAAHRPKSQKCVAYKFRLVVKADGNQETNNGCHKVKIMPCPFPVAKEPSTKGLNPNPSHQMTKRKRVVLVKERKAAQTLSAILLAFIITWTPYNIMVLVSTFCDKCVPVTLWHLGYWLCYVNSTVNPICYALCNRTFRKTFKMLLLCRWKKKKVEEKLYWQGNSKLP
# [4] = target: T4, Muscarinic acetylcholine receptor M1 (Homo sapiens) (UniProt P11229); test: Antagonist activity at human muscarinic M1 receptor expressed in CHO cells assessed as inhibition of basal Eu-GTP binding; type: cell-based
# T4 sequence (whole entry): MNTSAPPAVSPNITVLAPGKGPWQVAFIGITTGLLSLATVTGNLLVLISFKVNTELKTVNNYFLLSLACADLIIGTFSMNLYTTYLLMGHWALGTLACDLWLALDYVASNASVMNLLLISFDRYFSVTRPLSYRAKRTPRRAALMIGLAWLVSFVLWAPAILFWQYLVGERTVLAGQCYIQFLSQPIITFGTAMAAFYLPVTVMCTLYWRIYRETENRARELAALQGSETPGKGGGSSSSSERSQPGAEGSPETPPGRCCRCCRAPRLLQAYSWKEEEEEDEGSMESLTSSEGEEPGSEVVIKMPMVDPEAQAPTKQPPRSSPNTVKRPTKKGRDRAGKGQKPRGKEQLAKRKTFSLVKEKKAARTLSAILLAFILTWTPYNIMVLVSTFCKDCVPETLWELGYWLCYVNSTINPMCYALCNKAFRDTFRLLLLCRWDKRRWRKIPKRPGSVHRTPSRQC
# [5] = target: T5, Muscarinic acetylcholine receptor M2 (Homo sapiens) (UniProt P08172); test: Antagonist activity at human muscarinic M2 receptor expressed in CHO cells assessed as inhibition of basal Eu-GTP binding; type: cell-based
# T5 sequence (whole entry): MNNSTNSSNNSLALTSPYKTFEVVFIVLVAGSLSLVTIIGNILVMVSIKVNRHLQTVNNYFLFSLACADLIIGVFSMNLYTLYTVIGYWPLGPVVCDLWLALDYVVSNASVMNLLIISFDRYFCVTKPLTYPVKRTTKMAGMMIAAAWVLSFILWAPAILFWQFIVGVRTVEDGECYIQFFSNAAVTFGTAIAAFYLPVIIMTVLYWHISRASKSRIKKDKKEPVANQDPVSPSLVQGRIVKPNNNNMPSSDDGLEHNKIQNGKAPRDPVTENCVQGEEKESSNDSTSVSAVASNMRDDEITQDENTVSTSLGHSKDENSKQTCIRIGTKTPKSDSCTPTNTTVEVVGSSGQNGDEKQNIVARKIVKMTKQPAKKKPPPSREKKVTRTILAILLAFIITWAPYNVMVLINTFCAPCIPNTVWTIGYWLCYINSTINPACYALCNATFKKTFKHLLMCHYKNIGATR
# [6] = target: T1, Muscarinic acetylcholine receptor M3; test: Antagonist activity at human muscarinic M3 receptor expressed in CHO cells assessed as inhibition of basal Eu-GTP binding; type: cell-based
# Target sequence in this assay (P20309 whole entry, looked up): as the sequence (P20309 whole entry, looked up) above
# [7] = target: T2, Muscarinic acetylcholine receptor M4 (Homo sapiens); test: Antagonist activity at human muscarinic M4 receptor expressed in CHO cells assessed as inhibition of basal Eu-GTP binding; type: cell-based
# [8] = target: T3, Muscarinic acetylcholine receptor M5 (Homo sapiens); test: Antagonist activity at human muscarinic M5 receptor expressed in CHO cells assessed as inhibition of basal Eu-GTP binding; type: cell-based
# [9] = target: T6, Muscarinic acetylcholine receptor M4 (Homo sapiens, UniProt P08173); test: Antagonist activity at human muscarinic M4 receptor expressed in CHO cells assessed as blockade of carbachol-induced inhibition of forskolin-stimulated cAMP accumulation; type: functional, cell-based
# T6 sequence (P08173 whole entry): T2 sequence (whole entry)
# [10] = target: T2, Muscarinic acetylcholine receptor M4 (Homo sapiens); test: Antagonist activity at human muscarinic M4 receptor expressed in CHO cells assessed as inhibition of forskolin-stimulated cAMP accumulation in absence of carbachol at 01 nM to 1 uM; type: functional, cell-based
# [11] = target: T7, Muscarinic acetylcholine receptor M1 (Homo sapiens, UniProt P11229); test: Displacement of [3H]N-methylscopolamine from human muscarinic M1 receptor expressed in CHO-K1 cells; type: cell-based
# T7 sequence (P11229 whole entry): T4 sequence (whole entry)
# [12] = target: T8, Muscarinic acetylcholine receptor M2 (Homo sapiens, UniProt P08172); test: Displacement of [3H]N-methylscopolamine from human muscarinic M2 receptor expressed in CHO-K1 cells; type: cell-based
# T8 sequence (P08172 whole entry): T5 sequence (whole entry)
# Method in brief: (§2)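 Binding was measured in CHO-K1 stable transfectants expressing the human receptor subtype. Labelled ligand was [³H]-N-methylscopolamine chloride. Values are the mean of three experiments performed in triplicate.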
# [13] = target: T1, Muscarinic acetylcholine receptor M3; test: Displacement of [3H]N-methylscopolamine from human muscarinic M3 receptor expressed in CHO-K1 cells; type: cell-based
# Target sequence in this assay (P20309 whole entry): as the sequence (P20309 whole entry, looked up) above
# [14] = target: T6, Muscarinic acetylcholine receptor M4; test: Displacement of [3H]N-methylscopolamine from human muscarinic M4 receptor expressed in CHO-K1 cells; type: cell-based; method in brief: as §2
# [15] = target: T9, Muscarinic acetylcholine receptor M5 (Homo sapiens, UniProt P08912); test: Displacement of [3H]N-methylscopolamine from human muscarinic M5 receptor expressed in CHO-K1 cells; type: cell-based; method in brief: as §2
# T9 sequence (P08912 whole entry): T3 sequence (whole entry)
# [16] = target: T4, Muscarinic acetylcholine receptor M1 (Homo sapiens); test: Antagonist activity at human muscarinic M1 receptor expressed in CHO cells assessed as inhibition of carbachol-induced Eu-GTP binding; type: cell-based; method in brief: as §1
# [17] = target: T5, Muscarinic acetylcholine receptor M2 (Homo sapiens); test: Antagonist activity at human muscarinic M2 receptor expressed in CHO cells assessed as inhibition of carbachol-induced Eu-GTP binding; type: cell-based; method in brief: as §1
Structure (SMILES),pKb [1],pKb [2],pKb [3],Activity [4],Activity [5],Activity [6],Activity [7],Activity [8],EC50 [9] [nM],IC50 [9] [nM],Activity [10],Ki [11] [µM],Ki [12] [nM],Ki [13] [µM],Ki [14] [nM],Ki [15] [nM],pKb [16],pKb [17]
CCOC(=O)c1c(C)[nH]c2ccc3c(c12)CN1CCc2cc(OC)ccc2C1O3 (configuration not stated),5.63,7.9,5.84,inactive,inactive,inactive,inactive,inactive,54,> 1000,inactive,2.29,1100,0.724,6.46,1820,5.74,5.55
C[N+](C)(CCCC(O)(c1ccccc1)c1ccccc1)CC[N+](C)(C)CCCC(O)(c1ccccc1)c1ccccc1,–,–,–,–,–,–,–,–,–,–,–,26.3,47900,43.7,11200,18200,–,–
CN(CCCN(C)CCCC(O)(c1ccccc1)c1ccccc1)CCCC(O)(c1ccccc1)c1ccccc1,–,–,–,–,–,–,–,–,–,–,–,1.35,5500,1.74,617,832,–,–
OC(CCCN1CCC(C2CCN(CCCC(O)(c3ccccc3)c3ccccc3)CC2)CC1)(c1ccccc1)c1ccccc1,6.14,7.21,6.4,inactive,inactive,inactive,inactive,inactive,138,–,–,0.794,871,0.724,74.1,776,5.92,5.82
C[N+]1(CCCC(O)(c2ccccc2)c2ccccc2)CCN(CCCC(O)(c2ccccc2)c2ccccc2)CC1,–,–,–,–,–,–,–,–,–,–,–,7.08,2290,5.5,1230,1550,–,–

# Now from value to compound:
pKb [1],pKb [2],pKb [3],Activity [4],Activity [5],Activity [6],Activity [7],Activity [8],EC50 [9] [nM],IC50 [9] [nM],Activity [10],Ki [11] [µM],Ki [12] [nM],Ki [13] [µM],Ki [14] [nM],Ki [15] [nM],pKb [16],pKb [17],Structure (SMILES)
–,–,–,–,–,–,–,–,–,–,–,0.2,275,0.275,288,708,–,–,C[N+]1(CCCC(O)(c2ccccc2)c2ccccc2)CCCCC1
–,–,–,–,–,–,–,–,–,–,–,5.75,3980,5.25,1170,2880,–,–,CN1CCC(C2CCN(CCCC(O)(c3ccccc3)c3ccccc3)CC2)CC1
–,–,–,–,–,–,–,–,–,–,–,–,2820,–,912,1290,–,–,OC(CCCN1CCCCC1)(c1ccccc1)c1ccccc1 [DIPHENIDOL HYDROCHLORIDE]
–,–,–,–,–,–,–,–,–,–,–,17.4,25700,7.59,22900,6920,–,–,C[N+]1(CCCC(O)(c2ccccc2)c2ccccc2)CCN(c2ccccc2)CC1

# From ChEMBL document CHEMBL1144815, “Diphenidol-related diamines as novel muscarinic M4 receptor antagonists” (Bioorg Med Chem Lett, 2008)
